Structures are written as SMILES. Calls of active or inactive are those of the source. The calls are words filed in the database; no cut-off is given here.

Test [1] relates to SNU-182. The experiment in a line: Inhibition of TGFbeta1-induced epithelial-mesenchymal transition in human SNU182 cells assessed as reduction in upregulation of Snail expression at 12.5 uM preincubated for 2 hrs followed by TGFbeta1 addition measured after 48 hrs by Western blot method. Type of test: functional, cell-based. The gist of the method: (§1)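 SNU182 cells pretreated 2 h with single agents (12.5 or 40 µM) or the mixture (20 and 40 µM), then stimulated with TGF-β1 5 ng/ml for 48 h. E-cadherin and Snail protein detected by Western blot, with GAPDH as loading control.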

The subject of test [2] is SNU-182. As to the kind of experiment: Inhibition of TGFbeta1-induced epithelial-mesenchymal transition in human SNU182 cells assessed as reduction in MMP9 mRNA expression at 12.5 uM preincubated for 2 hrs followed by TGFbeta1 addition measured after 48 hrs by qRT-PCR method. Format: functional, cell-based. Put shortly: (§2)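 SNU182 cells pretreated 2 h with single agents (12.5 or 40 µM) or the mixture (20 or 40 µM), then TGF-β 5 ng/ml for 48 h. MMP-2 and MMP-9 mRNA measured by RT-PCR with densitometry and by qRT-PCR, fold change by the 2^-ΔΔCt method. Mean±SD of triplicates.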

Test [3] relates to SNU-182. The experiment in a line: Inhibition of TGFbeta1-induced epithelial-mesenchymal transition in human SNU182 cells assessed as reduction in MMP9 mRNA expression preincubated for 2 hrs followed by TGFbeta1 addition measured after 48 hrs in presence of zingerone by qRT-PCR method. Type of test: functional, cell-based. Put shortly: as §2
Background: Quantitative PCR measures a nucleic acid by following its amplification.

Test [4] concerns SNU-182. The experiment in a line: Growth inhibition of human SNU182 cells assessed as cell growth at 50 uM after 48 hrs by CCK8 assay relative to control. Format: functional. The settings on record: SNU-182, 48 h, read-out: Activity. On the technique in general: Tetrazolium assays rely on reduction of a dye to a coloured formazan, in cell work by metabolically active cells.
Test [5] has as its system SNU-182. The experiment in a line: Inhibition of TGFbeta1-induced epithelial-mesenchymal transition in human SNU182 cells assessed as reduction in upregulation of N-cadherin expression preincubated for 2 hrs followed by TGFbeta1 addition measured after 48 hrs in presence of zingerone by Western blot method. Format: functional, cell-based. Put shortly: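 Pretreatment of SNU182 cells with the mixture at 20 and 40 µM for 2 h in serum-free medium, followed by TGF-β1 5 ng/ml for 48 h. N-cadherin and Snail detected by Western blot against GAPDH.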
(Immunoblotting shows a protein as a band on a membrane.)

The subject of test [6] is SNU-182. As to the kind of experiment: Inhibition of TGFbeta1-induced epithelial-mesenchymal transition in human SNU182 cells assessed as reduction in MMP2 mRNA expression preincubated for 2 hrs followed by TGFbeta1 addition measured after 48 hrs in presence of zingerone by qRT-PCR method. Format: functional, cell-based. Put shortly: as §2
The subject of test [7] is SNU-182. As to the kind of experiment: Growth inhibition of human SNU182 cells at <12.5 uM after 48 hrs by CCK8 assay. Type of test: functional, cell-based.
For test [8], the system named is SNU-182. The experiment in a line: Inhibition of TGFbeta1-induced epithelial-mesenchymal transition in human SNU182 cells assessed as reduction in mesenchymal phenotype preincubated for 2 hrs followed by TGFbeta1 addition measured after 48 hrs in presence of zingerone. Type of test: functional, cell-based. Put shortly:
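Cells preincubated 2 h in serum-free medium with the mixture (20 and 40 µM), then treated with TGF-β1 5 ng/ml for 48 h. Morphology (spindle-like, elongated shape, scattering) assessed by microscopy.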

The subject of test [9] is SNU-182. The experiment in a line: Inhibition of TGFbeta1-induced epithelial-mesenchymal transition in human SNU182 cells assessed as reduction in MMP2 activity measured after 48 hrs in presence of zingerone by gelatin zymography assay. Type of test: functional, cell-based. The gist of the method: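 Cells serum-starved overnight in 0.2% FBS medium, then left untreated or given TGF-β 5 ng/ml and/or the mixture for 48 h. MMP-2 and MMP-9 activity in conditioned medium determined by gelatin zymography.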

The test system of test [10] is SNU-182. The experiment in a line: Inhibition of TGFbeta1-induced epithelial-mesenchymal transition in human SNU182 cells assessed as reduction in MMP2 mRNA expression preincubated for 2 hrs followed by TGFbeta1 addition measured after 48 hrs in presence of (E)-1-(9-Ethyl-9H-carbazol-3-yl)-5-(4-hydroxy-3-methoxyphenyl)pent-1-en-3-one by qRT-PCR method. Format: functional, cell-based. Put shortly: as §2

Test [11] deals with SNU-182. As to the kind of experiment: Growth inhibition of human SNU182 cells at <50 uM in presence of (E)-1-(9-Ethyl-9H-carbazol-3-yl)-5-(4-hydroxy-3-methoxyphenyl)pent-1-en-3-one after 48 hrs by CCK8 assay. Format: functional, cell-based.
Test [12] concerns SNU-182. As to the kind of experiment: Inhibition of TGFbeta1-induced epithelial-mesenchymal transition in human SNU182 cells assessed as reduction in upregulation of Snail expression preincubated for 2 hrs followed by TGFbeta1 addition measured after 48 hrs in presence of (E)-1-(9-Ethyl-9H-carbazol-3-yl)-5-(4-hydroxy-3-methoxyphenyl)pent-1-en-3-one by Western blot method. Format: functional, cell-based. Put shortly: as §1

Test [13] deals with SNU-182. The experiment in a line: Inhibition of TGFbeta1-induced epithelial-mesenchymal transition in human SNU182 cells assessed as reduction in MMP2 mRNA expression at 40 uM preincubated for 2 hrs followed by TGFbeta1 addition measured after 48 hrs by qRT-PCR method. Format: functional, cell-based. The gist of the method: as §2
Test [14] concerns the target Transcription factor Jun (Homo sapiens) (UniProt P05412). The experiment in a line: Inhibition of TGFbeta1-induced AP-1 binding activity in human SNU182 cells at 20 to 40 uM measured after 48 hrs in presence of (E)-1-(9-Ethyl-9H-carbazol-3-yl)-5-(4-hydroxy-3-methoxyphenyl)pent-1-en-3-one by luciferase reporter gene assay. Format: cell-based. The gist of the method: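 SNU182 transfected with pGL4.44-AP-1-RE-Luc or empty pGL4.44, pretreated with the mixture (20 and 40 µM), then stimulated with TGF-β1 or DMSO. Luciferase reporter activity read. Mean±SD of triplicates.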

Test [15] relates to SNU-182. The experiment in a line: Inhibition of TGFbeta1-induced migration in human SNU182 cells at 40 uM measured after 48 hrs in presence of (E)-1-(9-Ethyl-9H-carbazol-3-yl)-5-(4-hydroxy-3-methoxyphenyl)pent-1-en-3-one by wound healing assay. Type of test: functional, cell-based. The gist of the method: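 Wound healing: SNU182 monolayers at about 90% confluence scratched with a pipette tip and washed. Medium with TGF-β1, with or without 40 µM mixture, then added. Wound imaged at 0 and 48 h; relative motility from cell surface area. Mean±SD of triplicates.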

Transcription factor Jun (Homo sapiens), sequence (P05412 whole entry): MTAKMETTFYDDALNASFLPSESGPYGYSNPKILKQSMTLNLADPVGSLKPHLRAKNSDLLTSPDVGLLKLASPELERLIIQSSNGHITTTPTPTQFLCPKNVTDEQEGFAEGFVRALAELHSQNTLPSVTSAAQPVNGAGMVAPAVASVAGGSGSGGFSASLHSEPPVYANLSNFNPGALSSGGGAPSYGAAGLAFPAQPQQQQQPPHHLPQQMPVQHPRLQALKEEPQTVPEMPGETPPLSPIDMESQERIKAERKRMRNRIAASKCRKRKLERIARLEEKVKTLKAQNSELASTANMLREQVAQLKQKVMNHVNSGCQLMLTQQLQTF

For `CCn1c2ccccc2c2cc(/C=C/C(=O)CCc3ccc(O)c(OC)c3)ccc21`, the inhibition entry in the test with SNU-182 [1] and with SNU-182 [2] was “inactive” in each case. Also, the inhibition result with SNU-182 [3], with SNU-182 [5], in the test on SNU-182 [6] and with SNU-182 [8] was “Dose-dependent effect” throughout. In the test on SNU-182 [4], the growth at 50 µM turned out to be 40%. Moreover, in the test with SNU-182 [7], the “growth inhibition (GI)” value was “inactive”. In addition, in the test on SNU-182 [9], the inhibition entry was “Active”.

For the molecule `COc1cc(CCC(C)=O)ccc1O`, the inhibition entry in the test with SNU-182 [10] and with SNU-182 [12] was “Dose-dependent effect” each time. In addition, the “growth inhibition (GI)” value in the test on SNU-182 [11] was “inactive”. In addition, the inhibition result in the test on SNU-182 [13] is “inactive”. In addition, the inhibition entry (in test [14]; in the test on SNU-182 [15]) was “Active” throughout.
